Measurements taken from ChEMBL document CHEMBL1142436, “Design and synthesis of 4-substituted indolo[3,2-e][1,2,3]triazolo[1,5-a]pyrimidine derivatives with antitumor activity” (2008).

Key:
Type in all cases: functional
SK-MEL-28 = test: Growth inhibition of human SK-MEL28 cells after 48 hrs; settings: SK-MEL-28, 48 h
Procedure, shortened: (§1)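 NCI ~60-line screen. Cells were grown in RPMI 1640 with 5% FBS and 2 mM L-glutamine and plated at 5000–40000 cells/well. After a 24 h preincubation, five drug concentrations from DMSO stocks were added for 48 h at 37 °C. Cells were TCA-fixed, stained with SRB and read at 515 nm. GI50 was taken from time-zero and control absorbances and reported as pGI50.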

COLO 205 = test: Growth inhibition of human COLO205 cells after 48 hrs; settings: COLO 205, 48 h; procedure, shortened: as §1
HT-29 = test: Growth inhibition of human HT29 cells after 48 hrs; settings: HT-29, 48 h; procedure, shortened: as §1
SK-MEL-2 = test: Growth inhibition of human SK-MEL2 cells after 48 hrs; settings: SK-MEL-2, 48 h; procedure, shortened: as §1
HOP-62 = test: Growth inhibition of human HOP62 cells after 48 hrs; settings: HOP-62, 48 h; procedure, shortened: as §1
MDA-MB-435 = test: Growth inhibition of human MDA-MB435 cells after 48 hrs; settings: MDA-MB-435, 48 h; procedure, shortened: as §1
M14 = test: Growth inhibition of human M14 cells after 48 hrs; settings: M14, 48 h; procedure, shortened: as §1
OVCAR-3 = test: Growth inhibition of human OVCAR-3 cells after 48 hrs; settings: OVCAR-3, 48 h; procedure, shortened: as §1
UACC-62 = test: Growth inhibition of human UACC62 cells after 48 hrs; settings: UACC-62, 48 h
Procedure, shortened: (§2)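 NCI 60-line screen: cells in RPMI 1640 with 5% FBS and 2 mM L-glutamine, plated at 5000–40000 cells/well, grown 24 h (37 °C, 5% CO₂), then exposed to five 10-fold or ½-log dilutions (DMSO stock) for 48 h. Fixed with TCA (final 10% for adherent cells, 16% for suspension cells), then SRB stained with absorbance at 515 nm. GI50 from percentage growth relative to time-zero and control wells.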

NCI-H522 = test: Growth inhibition of human NCI-H522 cells after 48 hrs; settings: NCI-H522, 48 h; procedure, shortened: as §1
SF-295 = test: Growth inhibition of human SF295 cells after 48 hrs; settings: SF-295, 48 h; procedure, shortened: as §1
NCI-H226 = test: Growth inhibition of human NCI-H226 cells after 48 hrs; settings: NCI-H226, 48 h; procedure, shortened: as §1
LOX IMVI = test: Growth inhibition of human LOXIMVI cells after 48 hrs; procedure, shortened: as §1
Malme-3M = test: Growth inhibition of human MALME3M cells after 48 hrs; procedure, shortened: as §1
SNB-19 = test: Growth inhibition of human SNB19 cells after 48 hrs; settings: SNB-19, 48 h; procedure, shortened: as §2
TK-10 = test: Growth inhibition of human TK10 cells after 48 hrs; settings: TK-10, 48 h; procedure, shortened: as §2
UO-31 = test: Growth inhibition of human UO31 cells after 48 hrs; settings: UO-31, 48 h; procedure, shortened: as §2
K562 = test: Growth inhibition of human K562 cells after 48 hrs; settings: K562, 48 h; procedure, shortened: as §1
SNB-75 = test: Growth inhibition of human SNB75 cells after 48 hrs; settings: SNB-75, 48 h; procedure, shortened: as §2
HCT-116 = test: Growth inhibition of human HCT116 cells after 48 hrs; settings: HCT-116, 48 h; procedure, shortened: as §1
HOP-92 = test: Growth inhibition of human HOP92 cells after 48 hrs; settings: HOP-92, 48 h; procedure, shortened: as §1
OVCAR-4 = test: Growth inhibition of human OVCAR4 cells after 48 hrs; settings: OVCAR-4, 48 h; procedure, shortened: as §1
IGROV-1 = test: Growth inhibition of human IGROV1 cells after 48 hrs; settings: IGROV-1, 48 h; procedure, shortened: as §1
CCRF-CEM = test: Growth inhibition of human CCRF-CEM cells after 48 hrs; procedure, shortened: as §1
NCI-H23 = test: Growth inhibition of human NCI-H23 cells after 48 hrs; settings: Homo sapiens, NCI-H23, 48 h; procedure, shortened: as §1
T47D = test: Growth inhibition of human T47D cells after 48 hrs; procedure, shortened: as §2
SF-539 = test: Growth inhibition of human SF539 cells after 48 hrs; settings: SF-539, 48 h; procedure, shortened: as §1
NCI-H322M = test: Growth inhibition of human NCI-H322M cells after 48 hrs; procedure, shortened: as §1
HCT-15 = test: Growth inhibition of human HCT15 cells after 48 hrs; settings: HCT-15, 48 h; procedure, shortened: as §1
ACHN = test: Growth inhibition of human ACHN cells after 48 hrs; procedure, shortened: as §1
A549 = test: Growth inhibition of human A549 cells after 48 hrs; settings: A549, 48 h; procedure, shortened: as §1
[1] = Growth inhibition of human HS578T cells after 48 hrs; settings: Hs-578T; procedure, shortened: as §1
OVCAR-8 = test: Growth inhibition of human OVCAR8 cells after 48 hrs; settings: OVCAR-8, 48 h; procedure, shortened: as §1
[2] = read-out: Log LC50 (the source's name) (converted)

CCOC(=O)CNC(=O)CCCn1c(=O)c2c3ccccc3n(C)c2n2nnc(-c3ccccc3)c12
GI50 (SK-MEL-28): > 50.1 µM | LC50 (SK-MEL-28): > 50.1 µM | TGI (SK-MEL-28; read-out: pTGI (converted)): > 50.1 µM | GI50 (COLO 205): > 50.1 µM | LC50 (COLO 205): > 50.1 µM | TGI (COLO 205; read-out: pTGI (converted)): > 50.1 µM | GI50 (HT-29): > 50.1 µM | LC50 (concentration killing 50% of cells) (HT-29): > 50.1 µM | TGI (HT-29; read-out: pTGI (converted)): > 50.1 µM | GI50 (SK-MEL-2): 9.55 µM | LC50 (SK-MEL-2): > 50.1 µM | TGI (SK-MEL-2; read-out: pTGI (converted)): 28.8 µM | GI50 (HOP-62): 5.89 µM | LC50 (HOP-62): > 50.1 µM | TGI (HOP-62; read-out: pTGI (converted)): 17.8 µM | GI50 (MDA-MB-435): > 50.1 µM | LC50 (MDA-MB-435): 39.8 µM | TGI (MDA-MB-435; read-out: pTGI (converted)): 20 µM | GI50 (M14): 18.6 µM | LC50 (M14): > 50.1 µM | TGI (M14; read-out: pTGI (converted)): > 50.1 µM | GI50 (OVCAR-3): 12.6 µM | LC50 (OVCAR-3): > 50.1 µM | TGI (OVCAR-3; read-out: pTGI (converted)): 49 µM | GI50 (UACC-62): 7.24 µM | LC50 (UACC-62): > 50.1 µM | TGI (UACC-62; read-out: pTGI (converted)): 21.9 µM | GI50 (NCI-H522): 6.46 µM | LC50 (NCI-H522): > 50.1 µM | TGI (NCI-H522; read-out: pTGI (converted)): 20 µM | GI50 (SF-295): 4.79 µM | LC50 (SF-295): > 50.1 µM | TGI (SF-295; read-out: pTGI (converted)): 17.4 µM | GI50 (NCI-H226): 25.1 µM | CC50 (NCI-H226; [2]): > 50.1 µM | TGI (NCI-H226; read-out: pTGI): > 50.1 µM | GI50 (LOX IMVI): 25.1 µM | LC50 (lethal concentration, 50% cell kill) (LOX IMVI): > 50.1 µM | TGI (LOX IMVI; read-out: pTGI (converted)): > 50.1 µM | GI50 (Malme-3M): > 50.1 µM | LC50 (Malme-3M): > 50.1 µM | TGI (Malme-3M; read-out: pTGI (converted)): > 50.1 µM | LC50 (SNB-19): 17 µM | GI50 (TK-10): 8.71 µM | LC50 (TK-10): > 50.1 µM | TGI (TK-10; read-out: pTGI (converted)): 20.9 µM | GI50 (UO-31): 47.9 µM | LC50 (UO-31): > 50.1 µM | TGI (UO-31; read-out: pTGI (converted)): > 50.1 µM | GI50 (K562): 4.68 µM | LC50 (K562): > 50.1 µM | TGI (K562; read-out: pTGI (converted)): > 50.1 µM | GI50 (SNB-75): 1.12 µM | LC50 (SNB-75): 17 µM | GI50 (HCT-116): 9.12 µM | LC50 (HCT-116): > 50.1 µM | TGI (HCT-116; read-out: pTGI (converted)): 27.5 µM | GI50 (HOP-92): > 50.1 µM | LC50 (HOP-92): 3.63 µM | TGI (HOP-92; read-out: pTGI (converted)): 14.8 µM | GI50 (OVCAR-4): > 50.1 µM | LC50 (OVCAR-4): > 50.1 µM | TGI (OVCAR-4; read-out: pTGI (converted)): > 50.1 µM | GI50 (IGROV-1): 8.91 µM | LC50 (IGROV-1): > 50.1 µM | TGI (IGROV-1; read-out: pTGI (converted)): 30.2 µM | GI50 (CCRF-CEM): 26.3 µM | LC50 (CCRF-CEM): > 50.1 µM | TGI (CCRF-CEM; read-out: pTGI (converted)): > 50.1 µM | GI50 (NCI-H23): 11.7 µM | CC50 (NCI-H23; [2]): > 50.1 µM | TGI (NCI-H23; read-out: pTGI (converted)): > 50.1 µM | GI50 (T47D): 43.7 µM | CC50 (T47D; [2]): > 50.1 µM | TGI (T47D; read-out: pTGI (converted)): > 50.1 µM | GI50 (SF-539): 4.27 µM | LC50 (concentration killing 50% of cells) (SF-539): 28.8 µM | TGI (SF-539; read-out: pTGI (converted)): 11.7 µM | GI50 (NCI-H322M): > 50.1 µM | LC50 (NCI-H322M): > 50.1 µM | TGI (NCI-H322M; read-out: pTGI (converted)): > 50.1 µM | GI50 (HCT-15): > 50.1 µM | LC50 (HCT-15): > 50.1 µM | TGI (HCT-15; read-out: pTGI): > 50.1 µM | GI50 (ACHN): 9.33 µM | LC50 (ACHN): > 50.1 µM | TGI (ACHN; read-out: pTGI (converted)): 33.9 µM | GI50 (A549): 33.1 µM | CC50 (A549; [2]): > 50.1 µM | TGI (A549; read-out: pTGI (converted)): > 50.1 µM | GI50 [1]: 4.47 µM | LC50 (50% lethal concentration) [1]: > 50.1 µM | TGI ([1]; read-out: pTGI (converted)): > 50.1 µM | GI50 (OVCAR-8): 25.1 µM | LC50 (OVCAR-8): > 50.1 µM | TGI (OVCAR-8; read-out: pTGI (converted)): > 50.1 µM
